# An excerpt weighted towards active compounds, which were near 3% of everything screened.
# Apaf-1 inh: blocks human Apaf-1 apoptosome activity. reconstituted apoptosome caspase-3 activity, DEVD-Rh110 fluorescence. inhibition, % at 20 µM. 0.71% of 330,000 active. AID 489030; active = inhibition of at least 40% at 20 µM
# Target sequence (O14727 whole entry, looked up): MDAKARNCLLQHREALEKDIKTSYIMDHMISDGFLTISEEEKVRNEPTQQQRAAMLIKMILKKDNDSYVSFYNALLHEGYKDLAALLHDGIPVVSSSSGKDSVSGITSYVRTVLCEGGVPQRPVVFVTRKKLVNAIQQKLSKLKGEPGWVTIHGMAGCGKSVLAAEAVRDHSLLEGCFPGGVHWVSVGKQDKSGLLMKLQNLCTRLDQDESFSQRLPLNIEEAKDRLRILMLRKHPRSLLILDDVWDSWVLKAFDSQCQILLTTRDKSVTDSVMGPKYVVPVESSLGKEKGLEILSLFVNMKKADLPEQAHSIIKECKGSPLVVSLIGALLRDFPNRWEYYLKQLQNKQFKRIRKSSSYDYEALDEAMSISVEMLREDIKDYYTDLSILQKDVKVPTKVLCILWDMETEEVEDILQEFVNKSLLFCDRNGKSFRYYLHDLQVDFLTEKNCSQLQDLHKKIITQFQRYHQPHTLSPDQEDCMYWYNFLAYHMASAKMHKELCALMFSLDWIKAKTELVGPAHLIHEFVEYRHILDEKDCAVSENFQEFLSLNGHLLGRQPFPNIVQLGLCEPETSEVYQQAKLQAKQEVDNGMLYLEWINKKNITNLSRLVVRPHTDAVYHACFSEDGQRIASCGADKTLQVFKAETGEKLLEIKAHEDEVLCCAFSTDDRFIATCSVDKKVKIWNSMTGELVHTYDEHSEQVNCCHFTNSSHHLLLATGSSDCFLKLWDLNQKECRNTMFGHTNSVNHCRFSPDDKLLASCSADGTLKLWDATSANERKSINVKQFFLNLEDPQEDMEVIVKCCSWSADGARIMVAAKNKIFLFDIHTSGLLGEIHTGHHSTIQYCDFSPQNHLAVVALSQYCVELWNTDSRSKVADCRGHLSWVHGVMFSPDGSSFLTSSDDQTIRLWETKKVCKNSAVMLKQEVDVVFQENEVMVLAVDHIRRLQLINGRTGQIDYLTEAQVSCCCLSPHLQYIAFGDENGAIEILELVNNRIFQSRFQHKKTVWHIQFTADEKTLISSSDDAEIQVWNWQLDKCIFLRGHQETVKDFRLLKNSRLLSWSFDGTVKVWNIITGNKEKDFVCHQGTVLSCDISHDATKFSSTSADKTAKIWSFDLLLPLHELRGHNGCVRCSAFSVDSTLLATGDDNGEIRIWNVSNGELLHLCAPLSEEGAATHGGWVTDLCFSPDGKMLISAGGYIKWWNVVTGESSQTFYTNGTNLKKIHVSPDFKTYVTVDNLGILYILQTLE
#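 Material: biochemical Apaf-1 apoptosome reconstitution. Medium: Hepes buffer, pH 7.5. Also added: cytochrome c activation, bis-DEVD rhodamine 110 substrate. Timing: 30 min compound preincubation, 50 min activation, room temperature. Measured by: rhodamine 110 fluorescence at Ex 480/Em 540 nm.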
# SENP6 block: SENP6 protease inhibition; Recombinant SENP6 catalytic domain, aminoluciferin luminescence; inhibition, % at 10 µM; 1.8% of 330,000 active; AID 2599;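 active = inhibition above about 50% at the single tested dose, limit read from the data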
# SENP8 block-1: SENP8 (human) protease inhibition; Q96LD8; recombinant SENP8, Nedd8 substrate fluorescence; inhibition, % at 20 µM; 0.64% of 360,000 active; AID 602440; in the data active = inhibition mostly above about 40%, no sharp cut-off; inactive = mostly below about 27%
# SENP7 block: blocks the human protease SENP7; inhibition, % at 5 µM; Q9BQF6; 1.5% of 330,000 active; recombinant SENP7, Z-RLRGG-aminoluciferin luminescence, 40 min;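 active = inhibition above about 50% at the single test dose, limit read from the data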
# SENP8 block-2: SENP8 protease inhibition; purified SENP8, Z-RLRGG-aminoluciferin cleavage, luminescence; inhibition, % at 10 µM; 1.2% of 330,000 active; AID 2540; in the data active = inhibition above about 50%
# UBC13 inh: blocks human UBC13 polyubiquitin chain formation | 0.47% of 330,000 active | inhibition, % at 20 µM | P61088 | TR-FRET; in the data active = inhibition above about 45%, passing the limit was not always enough
# SENP8 conf: confirmation of human SENP8 protease inhibitors | Recombinant SENP8, Z-RLRGG-aminoluciferin luminescence, 60 min | 40% of 6,200 active | shares compounds with SENP7 block | inhibition, % at 12.5 µM;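 active = mean inhibition across replicates above about 50%, limit read from the data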
# SENP6 conf: human SENP6 inhibition, confirmed. shares compounds with SENP7 block. recombinant SENP6, Z-RLRGG-aminoluciferin luminescence. inhibition, % at 12.5 µM. 58% of 6,200 active. AID 488915
# SENP7 confirm: confirmation of human SENP7 protease inhibitors. shares compounds with SENP7 block. recombinant SENP7, Z-RLRGG-aminoluciferin luminescence, 40 min. inhibition, % at 12.5 µM. 69% of 6,200 active. AID 488917
# Casp3 SENP sel: inhibits human caspase-3 in SENP selectivity test | shares compounds with SENP7 block | 60% of 6,200 active | purified caspase-3, Z-DEVD-aminoluciferin luminescence, 60 min | AID 488918 | inhibition, % at 12.5 µM;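 active = mean inhibition above about 50%, limit read from the data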
# Luc interf: luminescence interference (SENP counter-screen) | 39% of 6,200 active | shares compounds with SENP7 block | Pre-incubated SENP8/Z-RLRGG-aminoluciferin, luciferase luminescence interference | inhibition, % at 12.5 µM;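 active = mean inhibition above about 50% when retested at one dose, limit read from the data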
# Apaf-1 inh conf: confirmation of Apaf-1 inhibitors; reconstituted apoptosome, caspase-3 DEVD-Rh110 fluorescence; shares compounds with Apaf-1 inh; inhibition, % at 20 µM; 25% of 1,800 active;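 active = mean inhibition of at least 40% at 20 µM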
# Rh110 interf inh: counter-screen for Apaf-1 inhibitors: fluorescence interference | shares compounds with Apaf-1 inh | Rh110 fluorescence interference, quenched caspase reaction | activation (fluorescence interference), % at 20 µM | 1,800 tested, under 10 active;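 active = signal rise of 40% or more at 20 µM, treated as a fluorescence artifact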
# Apaf1 inh interf: Apaf-1 inhibitor counter-screen fluorescence artifact | fluorescence interference counterscreen, Apaf-1 assay format | shares compounds with Apaf-1 inh | AID 588538 | 460 tested, under 10 active | IC50, µM; call rule not given here
# Numbers stand for hits; n = inactive; x = no result shown; ! = repeats disagree.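 The calls were made as follows, unless noted: active = mean inhibition above about 50% in the one-dose retest (limit read from the data); inactive = the rest.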
SMILES,Apaf-1 inh,SENP6 block,SENP8 block-1,SENP7 block,SENP8 block-2,UBC13 inh,SENP8 conf,SENP6 conf,SENP7 confirm,Casp3 SENP sel,Luc interf,Apaf-1 inh conf,Rh110 interf inh,Apaf1 inh interf
Cc1ccc(C)c(C(=O)C(C)Sc2nc3nn(-c4ccccc4)c(=O)c-3c3n2CCCCC3)c1 (centres undefined),n,n,n,n,n,n,x,x,x,x,x,x,x,x
Clc1ccc(-c2cn3nc4c(nc3n2)CCCC4)cc1,65.3,55.0,n,n,n,n,n,61.7,61.5,59.6,n,53.0,n,n
CCOC(=O)C1CCN(C2=C(NS(=O)(=O)c3ccc(Br)cc3)C(=O)c3ccccc3C2=O)CC1,68.0,53.3,50.4,n,n,n,n,n,n,n,n,n,n,x
Nc1ccc(N(CCO)CCO)cc1,84.2,56.6,65.2,n,n,n,n,n,n,n,n,46.5,n,n
C#CCOCCOCCOCCNc1nc(N2CCOCC2)nc(N2CCN(C(=O)CCCCCCCCCCNC(=O)[C@@H](CCC(=O)O)n3cc(CCCCCN)nn3)CC2)n1,n,n,n,n,n,n,x,x,x,x,x,x,x,x
Oc1c(Br)cc(Br)cc1C=Nc1ccc2[nH]ncc2c1,83.8,56.3,n,n,n,n,n,n,n,n,n,n,n,x
CC(=O)NC1(c2ccccc2)CCN(c2cc(C)nc(-c3ccccc3)n2)CC1,n,n,n,n,n,n,x,x,x,x,x,x,x,x
COc1cc(-c2ccc(NC(C)=O)c(OC)c2)ccc1NC(C)=O,n,n,n,n,n,n,x,x,x,x,x,x,x,x
CCN(C(=O)CSc1ncccc1C(=O)O)C1CCCCC1,n,n,n,n,n,n,x,x,x,x,x,x,x,x
Cc1noc(C)c1COc1ccc(C(=O)OCC(=O)NCCN2C(=O)CSC2=O)cc1,n,n,n,n,n,n,x,x,x,x,x,x,x,x
O=C(C1CCCO1)N1CCN(C(=S)Nc2cc(F)cc(F)c2)CC1 (centres undefined),n,n,n,n,n,n,x,x,x,x,x,x,x,x
N#CC(c1ccccc1)c1cnccn1 (centres undefined),n,n,n,n,n,n,x,x,x,x,x,x,x,x
Cc1c(-c2ccnc3cc(C(=O)O)nn23)cnn1C,n,n,n,n,n,n,x,x,x,x,x,x,x,x
COc1ccc(-n2c(NC(=O)c3ccco3)c(C#N)c3nc4ccccc4nc32)cc1,96.4,97.5,n,86.5,95.0,n,n,68.4,53.5,n,n,93.0,n,n
Oc1c(Br)cc(Br)cc1C=Nc1cccnc1,79.2,54.7,n,n,n,n,n,n,n,n,n,n,n,x
O=C1c2ccccc2-c2nnc(-c3ccccc3)cc21,71.3,98.7,n,98.8,95.8,n,n,n,n,n,n,n,n,x
CCN1CCN(C2=C(NS(=O)(=O)c3ccc(Br)cc3)C(=O)c3ccccc3C2=O)CC1,88.2,63.7,n,n,n,n,n,n,n,n,n,46.5,n,n
CS(=O)(=O)c1ccc(Cl)c(NC(=O)CN2CCCC2c2ccc3c(c2)OCCCO3)c1 (centres undefined),n,n,n,n,n,n,x,x,x,x,x,x,x,x
COc1cccc(/C=N/Nc2snc(SC)c2C#N)c1,n,n,n,n,n,n,x,x,x,x,x,x,x,x
CCOC(=O)c1c(NC(=O)c2ccco2)n(C2CCCCC2)c2nc3ccccc3nc12,87.5,73.0,n,n,51.1,n,n,n,n,n,n,n,n,x
Cc1cccc(-c2cc3c(nn2)-c2ccccc2C3=O)c1,91.1,89.6,n,99.6,95.3,n,n,74.5,88.3,83.0,n,n,n,x
O=C(NC1=C(NC2CCS(=O)(=O)C2)C(=O)c2ccccc2C1=O)c1ccccc1 (centres undefined),88.1,85.8,86.9,n,60.2,n,n,86.3,54.6,92.7,n,91.7,n,n
Oc1ccc(-c2cn3ccccc3n2)cc1O,n,n,n,n,n,n,x,x,x,x,x,x,x,x
Cc1ccc(C)c(CN2CCC(CNC(=O)CCc3nnc4ccc(N5CCC(C)CC5)nn34)CC2)c1,n,n,n,n,n,n,x,x,x,x,x,x,x,x
COc1ccc(-c2cc3c(nn2)-c2ccccc2C3=O)cc1,77.3,97.1,42.7,99.1,96.1,n,n,n,n,n,n,n,n,x
SMILES,Apaf-1 inh,SENP6 block,SENP8 block-1,SENP7 block,SENP8 block-2,UBC13 inh,SENP8 conf,SENP6 conf,SENP7 confirm,Casp3 SENP sel,Luc interf,Apaf-1 inh conf,Rh110 interf inh,Apaf1 inh interf
O=c1[nH]c(Nc2ccc(F)cc2)cc2ccccc12,95.1,84.7,n,91.8,84.5,n,52.0,76.3,n,n,n,91.5,n,n
N#Cc1sc2nc(-c3ccccc3)cc(-c3ccco3)c2c1N,89.6,85.5,n,n,93.0,n,n,n,n,n,n,n,n,x
Cc1ccc(NC2=C/C(=N/S(=O)(=O)c3cccs3)c3ccccc3C2=O)cc1,92.4,77.2,94.1,69.3,n,n,n,54.4,n,n,n,94.6,n,n
O=c1[nH]c(Nc2ccccc2Cl)cc2ccccc12,98.1,99.4,n,92.4,95.9,n,57.0,86.3,68.6,n,n,79.0,n,n
Cc1ccc(C(=O)NN2C(=O)/C(=C/c3cccn3C)SC2=S)cc1,n,n,n,n,n,n,x,x,x,x,x,x,x,x
Cc1ccc(S(=O)(=O)/N=C2\C=C(Nc3ccc(O)cc3)C(=O)c3ccccc32)cc1,95.5,83.9,80.0,63.7,89.8,n,90.3,95.0,85.7,93.8,n,97.0,n,n
Oc1ccc(NCc2cccc(OCc3ccccc3)c2)cc1,91.1,68.8,43.3,n,n,n,n,n,n,n,n,n,n,x
Cc1ccc(/C=C2/N=C(c3ccccc3)NNC2=O)cc1,n,n,n,n,n,n,x,x,x,x,x,x,x,x
Cc1ccc(S(=O)(=O)/N=C2\C=C(Nc3cccc(C(=O)O)c3)C(=O)c3ccccc32)c(C)c1,90.2,95.0,80.7,55.4,93.7,n,60.2,97.1,n,n,n,85.3,n,x
Cc1cc(Cl)ccc1NC(=O)c1ccc2c(c1)CCN2S(C)(=O)=O,n,n,n,n,n,n,x,x,x,x,x,x,x,x
O=C(c1ccc(Cl)c(Cl)c1)N1CCC(=O)N([C@H](COCc2cccc(C(F)(F)F)c2)Cc2ccccc2)CC1,x,x,n,x,x,x,x,x,x,x,x,x,x,x
COC(=O)c1ccccc1NC1=C/C(=N\S(=O)(=O)c2cccs2)c2ccccc2C1=O,91.9,62.8,52.7!,52.3,88.8,n,n,63.7,n,n,n,94.1,n,n
